This is an account of results in ChEMBL document CHEMBL1148082, “Cucurbitacins, cell adhesion inhibitors from Conobea scoparioides” (J Nat Prod, 1994).

Experiment [1] is filed under the species Homo sapiens. Kind of experiment: Inhibition of actin polymerization in fMLP-stimulated human neutrophils assessed as positive fluorescence signal at 1 uM. The essentials: (§1)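 Human peripheral blood neutrophils were preincubated with compound for 45 min at 37° in PBS with Ca²⁺/Mg²⁺ and 10% fetal calf serum. They were then stimulated with fMLP (1 × 10⁻⁸ M final) for 1 min at 37°. Cells were fixed and permeabilized for at least 30 min at room temperature in 3% paraformaldehyde with lysophosphatidylcholine (12.5 µg/ml), pH 7.6. They were then stained with NBD-phalloidin for 15 min at 37° and analysed by flow cytometry (ex 488, em 530 nm). The value is the percent of cells with fluorescence above background.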

Experiment [2] is filed under the species Homo sapiens. Briefly: Inhibition of actin polymerization in fMLP-stimulated human neutrophils assessed as positive fluorescence signal at 10 uM. The essentials: as §1
The species entered for experiment [3] is Homo sapiens. Briefly: Inhibition of actin polymerization in fMLP-stimulated human neutrophils assessed as positive fluorescence signal at 0.33 uM. The essentials:
as §1

For experiment [4], the system named is JY. Kind of experiment: Cytotoxicity against human JY cells assessed as inhibition of thymidine uptake at 0.3 uM by scintillation counting. The class given is functional. The essentials: (§2)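 PKH26-stained JY cells were held at 37° with compound (0.3, 1.0, 3.3 or 50 μM) for 24 h and pulsed with tritiated thymidine during the last 5 h. Uptake was counted by scintillation and expressed as % inhibition.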

The subject of experiment [5] is JY. Briefly: Cytotoxicity against human JY cells assessed as inhibition of thymidine uptake at 3.3 uM by scintillation counting. The class given is functional. The essentials:
as §2

Experiment [6] is filed under the species Homo sapiens. Kind of experiment: Inhibition of actin polymerization in fMLP-stimulated human neutrophils assessed as positive fluorescence signal at 3.3 uM. The procedure, abridged: as §1
Experiment [7] has as its system JY. Briefly: Cytotoxicity against human JY cells assessed as inhibition of thymidine uptake at 1 uM by scintillation counting. The class given is functional. The essentials:
as §2

The target in experiment [8] is Protein kinase C (PKC) (Homo sapiens) (UniProt O94806+P41743+P17252+P05129+Q05655+P05771+Q05513+Q02156+P24723+Q15139+Q04759). Kind of experiment: Inhibition of PKC in human JY cells. The class given is cell-based.
Experiment [9] has as its system JY. Kind of experiment: Cytotoxicity against human JY cells assessed as inhibition of thymidine uptake up to 5 hrs. In kind it is functional, cell-based. The procedure, abridged:
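Proliferation assay in PKH26-stained JY cells exposed to test compounds at 37° for 5 h, with a tritiated thymidine pulse over the final 5 h. Thymidine uptake was quantitated by scintillation counting.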

Experiment [10] concerns JY. Kind of experiment: Effect on cell activation in human JY cells assessed as inhibition of Ca2+ flux. The class given is functional, cell-based.
For experiment [11], the system named is JY. Kind of experiment: Cytotoxicity against human JY cells after 48 hrs by MTT assay. The class given is functional, cell-based. The essentials:
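PKH26-stained JY cells incubated at 37° with test compounds for 48 h. MTT added for the last 4 h. Cells and formazan crystals were solubilized, and colour was read on an ELISA plate reader.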

In experiment [12] the test system is JY. Kind of experiment: Cytotoxicity against human JY cells up to 45 mins. In kind it is functional, cell-based. The essentials: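 Washout format: stained JY cells were treated with compounds for 45 min, matching the adhesion assay length, then washed extensively. Cells were then either incubated 24 h with a tritiated thymidine pulse in the last 5 h and scintillation counting, or run in the 48-h MTT assay.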

For experiment [13], the system named is JY. Kind of experiment: Cytotoxicity against human JY cells assessed as inhibition of thymidine uptake at 50 uM by scintillation counting. The class given is functional. The procedure, abridged: as §2

Active and inactive are the calls of the source. The rule behind the calls is not given here.

Regarding `C=C1[C@@H](C)[C@H]2[C@H](Cc3ccccc3)NC(=O)[C@]23OC(=O)/C=C/[C@H](O)CCC[C@@H](C)C/C=C/[C@H]3[C@@H]1O`, the inhibition in the experiment listed under Homo sapiens [1] came out at 45.5%; in the experiment filed under Homo sapiens [2], 4.2%.
Regarding `CC(=O)OC(C)(C)/C=C/C(=O)[C@](C)(O)[C@H]1[C@H](O)C[C@@]2(C)[C@@H]3CC=C4[C@H](C[C@H](O)C(=O)C4(C)C)[C@]3(C)C(=O)C[C@]12C` [CUCURBITACIN B], the results for the inhibition in the experiment listed under Homo sapiens [3], in the experiment listed under Homo sapiens [1] and in the experiment listed under Homo sapiens [6] were 29.8%, 19.5% and 9.6%, respectively. Besides, in the experiment with JY [4], the inhibition at 0.3 µM came to 39%. Also, the inhibition at 3.3 µM in the experiment on JY [5] turned out to be 71%. The inhibition at 1 µM with JY [7] was determined as 63%.
Consider `CC(C)(O)/C=C/C(=O)[C@](C)(O)[C@H]1[C@H](O)C[C@@]2(C)[C@@H]3CC=C4[C@@H](C[C@H](O)C(=O)C4(C)C)[C@]3(C)C(=O)C[C@]12C` [CUCURBITACIN D], for which the results for the inhibition in the experiment filed under Homo sapiens [3], in the experiment listed under Homo sapiens [1] and in the experiment listed under Homo sapiens [6] were 75.2%, 64.6% and 24.3%, respectively. Moreover, the inhibition at 0.3 µM in the experiment on JY [4] came out at 12%. The inhibition at 3.3 µM in the experiment on JY [5] was determined as 58%. Also, the inhibition at 1 µM with JY [7] was 45%.
Consider `CC(=O)OC(C)(C)/C=C/C(=O)[C@](C)(O)[C@H]1[C@H](O)C[C@@]2(C)[C@@H]3CC=C4[C@@H](C=C(O)C(=O)C4(C)C)[C@]3(C)C(=O)C[C@]12C` [CUCURBITACIN E], for which the outcome (in experiment [8]; in the experiment on JY [9]; in the experiment with JY [10]) was inactive. The results for the inhibition in the experiment listed under Homo sapiens [3], in the experiment filed under Homo sapiens [1] and in the experiment listed under Homo sapiens [6] were 21.5%, 24.7% and 3.8%, respectively. In the experiment with JY [4], the inhibition at 0.3 µM turned out to be 19%. Moreover, the outcome in the experiment on JY [11] was Active. Moreover, the inhibition at 3.3 µM with JY [5] turned out to be 68%. In the experiment with JY [12], the Activity result is “Toxic”. Besides, the inhibition at 1 µM with JY [7] is 60%.
`CC(C)(O)/C=C/C(=O)[C@](C)(O)[C@H]1[C@H](O)C[C@@]2(C)[C@@H]3CC=C4[C@@H](C=C(O)C(=O)C4(C)C)[C@]3(C)C(=O)C[C@]12C` [CUCURBITACIN I]: the outcome (in [8]; in the experiment on JY [10]) was inactive. Further, the inhibition stood at 60.5% in the experiment filed under Homo sapiens [3], 15.3% in the experiment filed under Homo sapiens [1] and 20.5% in the experiment filed under Homo sapiens [6]. Besides, in the experiment with JY [4], the inhibition at 0.3 µM amounted to 34%. For the same compound, in the experiment on JY [5], the inhibition at 3.3 µM came out at 58%. Moreover, the inhibition at 1 µM with JY [7] came to 63%.
With `CC(C)(O)CCC(=O)[C@@](C)(O)C1[C@H](O)C[C@@]2(C)[C@@H]3CC=C4C(C=C(O)C(=O)C4(C)C)[C@]3(C)C(=O)C[C@]12C` (stereo partly specified) [CUCURBITACIN L], the inhibition in the experiment filed under Homo sapiens [3] came out at 86.2%; in the experiment listed under Homo sapiens [1], 79.2%; in the experiment filed under Homo sapiens [6], 77.7%. Besides, in the experiment on JY [13], the inhibition at 50 µM turned out to be 69%.
Take `CC(C)(O)CCC(=O)[C@](C)(O)[C@H]1[C@H](O)C[C@@]2(C)[C@@H]3CC=C4[C@@H](C[C@H](O)C(=O)C4(C)C)[C@]3(C)C(=O)C[C@]12C` [CUCURBITACIN R]: the result (in experiment [8]; with JY [10]) was inactive. In addition, the inhibition in the experiment listed under Homo sapiens [3] came to 79.2%; in the experiment filed under Homo sapiens [1] it was 82.8%; in the experiment filed under Homo sapiens [6], 86%. For the same compound, the inhibition at 0.3 µM with JY [4] came out at 20%. Further, the inhibition at 3.3 µM in the experiment on JY [5] was determined as 7%. Moreover, in the experiment with JY [7], the inhibition at 1 µM was 22%. In the experiment on JY [13], the inhibition at 50 µM was 74%.
